A selection: hits, their analogues and other compounds. The true share with any hit is near 4%.
OX1R antag-1 – OX1R (HCRTR1) antagonists, primary screen, fluorescence, CHO/OX1R cells, Fluo-8 calcium, orexin A; actives 0.43% (n = 330,000); Fluo-8 calcium fluorescence; inhibition, % at 5 µM; Orexin/Hypocretin receptor type 1 (Homo sapiens), O43613;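 active = inhibition above its plate's threshold, mean inhibition of all tested compounds on the plate plus 3 SD, cut at about 37% in these data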
Target sequence (O43613 whole entry, looked up): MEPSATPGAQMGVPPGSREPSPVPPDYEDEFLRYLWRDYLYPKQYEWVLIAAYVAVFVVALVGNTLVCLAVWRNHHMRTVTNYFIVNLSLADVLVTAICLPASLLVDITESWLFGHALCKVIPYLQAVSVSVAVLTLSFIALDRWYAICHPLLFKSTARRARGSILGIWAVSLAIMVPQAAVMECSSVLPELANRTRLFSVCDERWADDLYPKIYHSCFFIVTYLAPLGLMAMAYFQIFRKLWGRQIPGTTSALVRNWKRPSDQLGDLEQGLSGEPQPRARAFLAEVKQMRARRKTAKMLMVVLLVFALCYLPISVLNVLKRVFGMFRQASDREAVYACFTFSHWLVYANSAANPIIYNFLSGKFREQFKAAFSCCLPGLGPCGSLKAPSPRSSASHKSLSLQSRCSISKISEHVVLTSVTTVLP
CHO parental Ca – ATP-evoked calcium signal inhibitors, parental CHO, primary screen, counter-screen for OX1R antagonist project, cell-based, fluorescence, Fluo-8 calcium dye; AID 463079, 2010; inhibition, % at 5.6 µM; parental CHO-K1, ATP-induced calcium, Fluo-8 fluorescence; actives 0.63% (n = 330,000);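 active = inhibition above that plate's mean sample inhibition plus 3 SD, cut at about 26% in these data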
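Material: parental CHO cells / Compound: single nominal dose of 5.6 µM per compound / Signal: Fluo-8 fluorescence / Replicates: singlicate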
OX1R antag-2 – antagonists of human orexin 1 receptor (OX1R) | Orexin/Hypocretin receptor type 1 (Homo sapiens), O43613 | OX1R-expressing cells, FRET antagonist read-out | inhibition, % at 6.6 µM | actives 1.8% (n = 330,000); in the data active = inhibition mostly above about 38%, no sharp cut-off; inactive = mostly below about 40%
NTR1 ag – agonists of human NTR1, primary screen, imaging, U2OS cells, beta-arrestin-GFP, high content; Neurotensin receptor type 1 (Homo sapiens), P30989; NTR1-U2OS beta-arrestin-GFP spot imaging, agonist mode; activation, % at 20 µM; actives 0.17% (n = 330,000); AID 493036, 2011;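 active = activation at or above 40% of the spot to cytoplasm intensity ratio, with at least 20 cells analyzed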
TAAR1 agonist – human TAAR1 agonists, primary screen, Fluo-8 calcium fluorescence, CHO RD-HGA16 cells. vehicle wells 0%, saturating PEA agonist 100%. Trace amine-associated receptor 1 (Homo sapiens), Q96RJ0. actives 0.99% (n = 360,000). activation, % at 3 µM;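 active = activation above the mean activation of all test compounds in the run plus 3 SD, cut at about 38% in these data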
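Test system: RD-HGA16 (CHO) cells co-expressing Gα16 and hTAAR1 | Doses: Single dose, 3 µM | Schedule: 17-24 h seeding, 75 min 37 °C dye, 30 min RT | Evaluation: % activation from peak over basal fluorescence ratio, DMSO-to-PEA scaled | Technique: Kinetic Fluo-8 calcium fluorescence | Benchmarks: Low control DMSO, high control PEA (EC100)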
TAAR1 antag – human TAAR1 antagonists, primary screen, Fluo-8 calcium fluorescence, CHO RD-HGA16 cells. actives 1.5% (n = 360,000). inhibition, % at 3 µM. AID 624466, 2012. antagonist;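 active = inhibition above a per-plate cutoff, the mean inhibition of test compounds on that plate plus 3 SD, cut at about 49% in these data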
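Test system: hTAAR1-expressing CHO RD-HGA16 cells, Gα16-coupled; Probe or stimulus: EC80 β-phenethylamine stimulus; Compound dosing: single nominal final test compound concentration of 3 µM; Timing: 140 s kinetic read after compound, 140 s after agonist; Signal: Fluo-8 calcium-sensitive fluorescence; Measure: % inhibition of agonist calcium response; Controls: DMSO and EC80 PEA controls.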
nonsel antag count – nonselective antagonists in TAAR1 counter-screen cells, counter-screen for hTAAR1 antagonist project, cell-based, fluorescence, calcium; shares compounds with TAAR1 antag; counterscreen cell line, antagonist mode; inhibition, % at 3 µM; actives 77% (n = 2,400); in the data active = inhibition above about 22%;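 note: CHO-Ga16 host cells stimulated with ATP at an EC80 level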
TAAR1 ant conf – human TAAR1 antagonists, retest of hits, confirmation, cell-based, fluorescence; shares compounds with TAAR1 antag; TAAR1-expressing cells, fluorescence antagonist read-out; inhibition, % at 3 µM; actives 40% (n = 2,400); AID 651785, 2012; in the data active = inhibition above about 49%;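 note: CHO-Ga16 host cells challenged with agonist PEA near its EC80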
Ga16 ag counter – calcium activation in Ga16-expressing cells, counter-screen for TAAR1 antagonist project, cell-based, fluorescence | shares compounds with TAAR1 antag | agonist counterscreen | activation, % at 3 µM | actives 18% (n = 2,400) | AID 651953, 2012; in the data active = activation above about 12%
TAAR1 ag counter – TAAR1 activation by candidate antagonists – cell-based, fluorescence, counter-screen for TAAR1 antagonist project; shares compounds with TAAR1 antag; hTAAR1 cell line, agonist mode; activation, % at 3 µM; actives 2% (n = 2,400); in the data active = activation above about 37%;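 note: CHO cells stably expressing TAAR1 with calcium dye readout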
Each line names hits and unclear results; the compound was inactive in the other large screens (follow-up assays come after a bar, where shown).

O=C(Nc1cccc(Cl)c1)N(Cc1nc2ccccc2c(=O)[nH]1)Cc1cccs1	TAAR1 antag 51.3 | nonsel antag count 29.5 | TAAR1 ant conf inactive | Ga16 ag counter inactive | TAAR1 ag counter inactive
CN(Cc1ccon1)C(=O)CC1C(=O)NCCN1Cc1ccc(Cl)c(F)c1 (stereo unspecified)	none
O=C(NC1=NCCS1)c1ccccc1OCc1ccc(F)cc1	none
CCOc1ccc(NC(=O)CN2CCCC2c2cccs2)cc1S(=O)(=O)N1CCCCC1 (stereo unspecified)	none
CC(=O)c1cc(N2CCOCC2)ccc1[N+](=O)[O-]	none (no result: OX1R antag-1, CHO parental Ca, OX1R antag-2, NTR1 ag)
CCN(CC(=O)Nc1ccccc1OC)C(=O)c1cc(-c2ccccc2)nn1-c1ccccc1	TAAR1 antag 61 | nonsel antag count inactive | TAAR1 ant conf inactive | Ga16 ag counter inactive | TAAR1 ag counter inactive
N#Cc1ccc(-c2ccc(OCC(=O)NN=Cc3ccncc3)cc2)cc1	TAAR1 antag 54 | nonsel antag count 26 | TAAR1 ant conf 53 | Ga16 ag counter 13 | TAAR1 ag counter inactive
CC1=C(O)C(=O)C(c2c(C)cc(C)c(Br)c2C)=C(O)C1=O	none (no result: OX1R antag-1, CHO parental Ca, OX1R antag-2, NTR1 ag)
CC(C)NC(=O)c1cnc(N2CCN(c3ccccn3)CC2)c2ccccc12	none
CN(C)CCN1C(=O)C2C(C(=O)Nc3cc(Cl)cc(Cl)c3)C3C=CC2(O3)C1C(=O)NC1CCCCC1 (stereo unspecified)	none
CC1(C)Oc2cc3oc(=O)ccc3c3c2C2C1CCC(C)(O3)C2O (stereo unspecified)	none (no result: OX1R antag-1, CHO parental Ca, OX1R antag-2, NTR1 ag)
CCN=C1SC(C(=O)Nc2cccc(OCC)c2)CC(=O)N1CC (stereo unspecified)	TAAR1 antag 74 | nonsel antag count 36 | TAAR1 ant conf 60 | Ga16 ag counter inactive | TAAR1 ag counter inactive
COc1cccc(N2CCN(C(=O)C3CCCN(c4ncnc5c4nc4n5CCCCC4)C3)CC2)c1 (stereo unspecified)	TAAR1 antag 55 | nonsel antag count 34 | TAAR1 ant conf 49 | Ga16 ag counter 12 | TAAR1 ag counter inactive
Cc1cccc(NC(=O)c2cc(-c3cc(C)ccc3O)n[nH]2)c1	none
COc1ccc(NC(=O)c2csc(C)c2)cc1OC	none
CCOC(=O)Cc1ccc(Nc2nc(NCc3cccs3)nc3ccsc23)cc1	TAAR1 antag 76 (no result: OX1R antag-1, CHO parental Ca, OX1R antag-2, NTR1 ag) | nonsel antag count 42 | TAAR1 ant conf inactive | Ga16 ag counter inactive | TAAR1 ag counter inactive
Cc1cccc(NS(=O)(=O)c2ccc(C(=O)N3CCN(c4ccccc4O)CC3)cc2)c1C	TAAR1 antag 83 | nonsel antag count 38 | TAAR1 ant conf inactive | Ga16 ag counter 13 | TAAR1 ag counter inactive
Cc1cc(C)cc(OCC(=O)Nc2cccc(-c3nc4ncccc4o3)c2)c1	TAAR1 antag 70.4 | nonsel antag count 30.8 | TAAR1 ant conf 58.0 | Ga16 ag counter inactive | TAAR1 ag counter inactive

Screening data: PubChem, several laboratories
